According to ChEMBL document CHEMBL1122568, “Synthesis and anticonvulsant activity of some substituted lactams and amides” (J Med Chem, 1984):

Experiments:
Mus sp. [1] = assay: Anticonvulsant activity was evaluated by maximal electroshock induced convulsion test and was determined 30 min after subcutaneous administration; format: functional
Mus sp. [2] = assay: Anticonvulsant activity was evaluated by metrazole-induced convulsion test and was determined 30 min after subcutaneous administration; format: functional
In short: (§1)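 Secondary evaluation in mice. Compound was given intraperitoneally in 30% polyethylene glycol 400. Median effective dose (ED50) was determined against maximal electroshock (MES) or subcutaneous Metrazol (scMet) convulsions. Median toxic dose (TD50) was determined by the rotorod test. All were read 30 min after dosing.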

Mus musculus [3] = assay: Anticonvulsant activity was evaluated by rotarod toxicity test and was determined 30 min after administration; format: organism-based; conditions: in vivo, 0.5 h; in short: as §1
Mus musculus [4] = assay: Number of animal protected out of 1 was evaluated by metrazole-induced convulsion test at 30 min after subcutaneous administration of >300 mg/kg; format: functional
In short: (§2)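 Preliminary screen in small groups of mice (1-4) at 30, 100 and 300 mg/kg. Protection against MES or scMet convulsions, or rotorod toxicity, was scored at 30 min and 4 h after dosing. The smallest dose giving activity was recorded for each test.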

Mus sp. [5] = assay: Number of animals protected out of 1 was evaluated by maximal electroshock induced convulsion test at 30 min after subcutaneous administration of >300 mg/kg; format: functional; in short: as §2
Mus sp. [6] = assay: Number of animals protected out of 4 was evaluated by rotarod toxicity test and was determined 30 min t 30 min after subcutaneous administration of >300 mg/kg; format: functional; in short: as §2
Mus musculus [7] = assay: Anticonvulsant activity was evaluated by metrazole-induced convulsion test after subcutaneous administration; format: functional; conditions: sc; in short: as §1
[8] = Anticonvulsant activity was evaluated by rotarod toxicity test after subcutaneous administration.; format: organism-based; conditions: mouse, in vivo, sc
Mus musculus [9] = assay: Anticonvulsant activity was evaluated by maximal electroshock induced convulsion test after subcutaneous administration; format: functional; conditions: sc
Mus sp. [10] = assay: (§3) Anticonvulsant activity was evaluated by rotarod toxicity test and was determined 30 min after subcutaneous administration; format: organism-based; conditions: in vivo, sc, 0.5 h
[11] = Anticonvulsant activity was evaluated by rotarod toxicity test after subcutaneous administration; format: organism-based; conditions: mouse, in vivo, sc
Mus musculus [12] = assay: Number of animals protected out of 1 was evaluated by rotarod toxicity test and was determined 30 min t 30 min after subcutaneous administration of >300 mg/kg; format: functional
[13] = as §3; format: organism-based; conditions: mouse, in vivo, sc
Mus musculus [14] = assay: Number of animal protected out of 4 was evaluated by metrazole-induced convulsion test at 30 min after subcutaneous administration of >300 mg/kg; format: functional; in short: as §2
Mus musculus [15] = assay: Anticonvulsant activity was evaluated by maximal electroshock induced convulsion test after subcutaneous administration.; format: functional; conditions: sc
Mus musculus [16] = assay: Number of animals protected out of 4 was evaluated by maximal electroshock induced convulsion test at 30 min after subcutaneous administration of >300 mg/kg; format: functional; in short: as §2
Mus musculus [17] = assay: Number of animals protected out of 1 was evaluated by maximal electroshock induced convulsion test at 30 min after subcutaneous administration of 300 mg/kg; format: functional; in short: as §2
Mus musculus [18] = assay: Number of animal protected out of 1 was evaluated by metrazole-induced convulsion test at 30 min after subcutaneous administration of 30 mg/kg; format: functional; in short: as §2

| Structure (SMILES) | Activity (Mus sp. [1]) [mg/kg] | Activity (Mus sp. [2]) [mg/kg] | No. of animals protected (Mus musculus [4]) | No. of animals protected (Mus sp. [5]) | No. of animals protected (Mus sp. [6]) | ED50 (Mus musculus [7]) [mg/kg] | Activity (Mus sp. [10]) [mg/kg] | also measured |
| --- | --- | --- | --- | --- | --- | --- | --- | --- |
| O=C(CBr)OC1(c2ccccc2)CCCNC1=O (centres undefined) | >300 | 300 | – | – | – | – | – | Activity (Mus musculus [3]): > 300 mg/kg |
| CCOC(=O)N1CCCC(N)(c2ccccc2)C1=O (centres undefined) | 300 | 300 | 1 | 1 | 4 | – | – | Activity (Mus musculus [3]): 300 mg/kg |
| CCCC(CCC)C(=O)O [VALPROIC ACID] | – | – | – | – | – | 149 | – | – |
| CCCC(C)(COC(N)=O)COC(N)=O [MEPROBAMATE] | – | – | – | – | – | 31.5 | – | TD50 [8]: 125 mg/kg; ED50 (Mus musculus [9]): 120 mg/kg |
| O=C(CCl)N1CCCC(O)(c2ccccc2)C1=O (centres undefined) | >300 | >300 | – | – | – | – | > 300 | – |
| O=C(CCCl)NCc1ccccc1 [BECLAMIDE] | – | – | – | – | – | 117 | – | TD50 [11]: 278 mg/kg; ED50 (Mus musculus [9]): 185 mg/kg |
| CCOC(=O)NCCCC(O)(C(=O)OC)c1ccccc1 (centres undefined) | >300 | >300 | 0 | 0 | – | – | > 300 | No. of animals protected (Mus musculus [12]): 0 |
| CCOC(=O)N1CCCC(OC(C)=O)(c2ccccc2)C1=O (centres undefined) | >300 | >300 | 0 | 0 | 0 | – | – | Activity (Mus musculus [3]): > 300 mg/kg |
| COC1(c2ccccc2)CCCNC1=O (centres undefined) | 100 | 300 | – | 1 | 4 | 49.6 | 300 | TD50 at 0.5 h [13]: 239 mg/kg; ED50 (Mus musculus [9]): 121 mg/kg; No. of animals protected (Mus musculus [14]): 4 |
| CCOC(=O)N1CCCC(c2ccccc2)C1=O (centres undefined) | >300 | >300 | 0 | 0 | 0 | – | > 300 | – |
| CCOC(=O)N(C)C(=O)C(CC)(OCc1ccccc1)c1ccccc1 (centres undefined) | >300 | >300 | 0 | 0 | – | – | > 300 | No. of animals protected (Mus musculus [12]): 0 |
| NC(=O)NC(=O)Cc1ccccc1 [PHENACEMIDE] | – | – | – | – | – | – | – | TD50 [8]: 421 mg/kg; ED50 (Mus musculus [15]): 87.3 mg/kg |
| CCC(OCc1ccccc1)(C(=O)NC)c1ccccc1 (centres undefined) | >300 | >300 | 0 | 0 | 0 | – | > 300 | – |
| CN1CCCC(O)(c2ccccc2)C1=O (centres undefined) | 100 | 300 | – | 1 | 0 | 128 | – | TD50 [11]: 350 mg/kg; Activity (Mus musculus [3]): > 300 mg/kg; ED50 (Mus musculus [9]): 84.4 mg/kg; No. of animals protected (Mus musculus [14]): 4 |
| CCOC(=O)N1CCCC(Cl)(c2ccccc2)C1=O (centres undefined) | >300 | 300 | – | – | – | – | > 300 | – |
| CCC(O)(C(=O)NC)c1ccccc1 (centres undefined) | 300 | >300 | 0 | 1 | 0 | – | > 300 | – |
| CCCC(C)OC(=O)N1CCCC(O)(c2ccccc2)C1=O (centres undefined) | 300 | 300 | – | 1 | 0 | – | > 300 | No. of animals protected (Mus musculus [14]): 1 |
| CCOC(=O)N1CCCC(OC)(c2ccccc2)C1=O (centres undefined) | 300 | 300 | 1 | – | 0 | 124 | > 300 | TD50 [11]: > 300 mg/kg; No. of animals protected (Mus musculus [16]): 2; ED50 (Mus musculus [9]): 225 mg/kg |
| CCOC(=O)N1CCCC(O)(c2ccccc2)C1=O (centres undefined) | 300 | 30 | – | – | 0 | 124 | > 300 | No. of animals protected (Mus musculus [17]): 1; No. of animals protected (Mus musculus [18]): 1; TD50 [11]: 451 mg/kg; ED50 (Mus musculus [9]): 132 mg/kg |
| O=C1NCCCC1(O)c1ccccc1 (centres undefined) | >300 | >300 | 0 | 0 | 0 | – | > 300 | – |
| CCOC(=O)N1CCCC(OCC2CCCCC2)(c2ccccc2)C1=O (centres undefined) | >300 | >300 | 0 | 0 | 0 | – | > 300 | – |
